# CHO parental Ca: ATP-evoked calcium signal inhibitors, parental CHO, primary screen, counter-screen for OX1R antagonist project, cell-based, fluorescence, Fluo-8 calcium dye; parental CHO-K1, ATP-induced calcium, Fluo-8 fluorescence; inhibition, % at 5.6 µM; 330,000 compounds, 0.63% hits; AID 463079, 2010;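 active means inhibition above that plate's mean sample inhibition plus 3 SD, cut at about 26% in these data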;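 further: 0% = ATP-challenged DMSO wells and 100% = DMSO wells without ATP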
#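 Test system: untransfected parental CHO cell line. Compound: one dose, 5.6 µM nominal. Detection: intracellular calcium via Fluo-8 no-wash fluorescent dye. Measure: % inhibition. Benchmarks: ATP-challenged DMSO wells low, unchallenged DMSO wells high.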
# TAAR1 ag: human TAAR1 agonists, primary screen, Fluo-8 calcium fluorescence, CHO RD-HGA16 cells; vehicle wells 0%, saturating PEA agonist 100%; Trace amine-associated receptor 1 (Homo sapiens), Q96RJ0; 360,000 compounds, 0.99% hits; activation, % at 3 µM;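 active means activation above the mean activation of all test compounds in the run plus 3 SD, cut at about 38% in these data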
#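 Test system: RD-HGA16 (CHO) cells co-expressing Gα16 and hTAAR1 | Doses: Single dose, 3 µM | Schedule: 17-24 h seeding, 75 min 37 °C dye, 30 min RT | Evaluation: % activation from peak over basal fluorescence ratio, DMSO-to-PEA scaled | Technique: Kinetic Fluo-8 calcium fluorescence | Benchmarks: Low control DMSO, high control PEA (EC100)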
# OX1R antag-1: antagonists of human orexin 1 receptor (OX1R) | Orexin/Hypocretin receptor type 1 (Homo sapiens), O43613 | 330,000 compounds, 1.8% hits | OX1R-expressing cells, FRET antagonist read-out | inhibition, % at 6.6 µM; in the data active means inhibition mostly above about 38%, no sharp cut-off; inactive means mostly below about 40%;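 further: 0% = agonist challenge alone and 100% = reference antagonist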
# Target sequence (O43613 whole entry, looked up): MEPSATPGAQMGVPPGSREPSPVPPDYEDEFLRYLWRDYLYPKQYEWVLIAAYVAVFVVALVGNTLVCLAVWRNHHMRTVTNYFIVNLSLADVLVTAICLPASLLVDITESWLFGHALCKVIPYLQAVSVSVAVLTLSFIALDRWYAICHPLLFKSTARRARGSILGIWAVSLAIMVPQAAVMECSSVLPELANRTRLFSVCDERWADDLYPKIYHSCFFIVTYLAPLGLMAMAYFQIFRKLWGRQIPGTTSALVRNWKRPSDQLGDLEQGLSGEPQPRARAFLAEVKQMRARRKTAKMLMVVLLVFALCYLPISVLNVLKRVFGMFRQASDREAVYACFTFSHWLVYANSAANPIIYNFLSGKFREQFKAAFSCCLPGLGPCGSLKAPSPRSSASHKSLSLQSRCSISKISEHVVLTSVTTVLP
# OX1R antag-2: OX1R (HCRTR1) antagonists, primary screen, fluorescence, CHO/OX1R cells, Fluo-8 calcium, orexin A. Orexin/Hypocretin receptor type 1 (Homo sapiens), O43613. Fluo-8 calcium fluorescence. inhibition, % at 5 µM. 330,000 compounds, 0.43% hits. AID 434989, 2010;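 active means inhibition above its plate's threshold, mean inhibition of all tested compounds on the plate plus 3 SD, cut at about 37% in these data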;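 further: 0% = orexin A challenge wells and 100% = SB-334867-A antagonist wells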
# GPR7 antagonist: GPR7 receptor antagonists, primary screen, cell-based, fluorescence, single concentration; Neuropeptides B/W receptor type 1 (Homo sapiens), P48145; GPR7-expressing cells, fluorescence antagonist assay; inhibition, % at 4.4 µM; 290,000 compounds, 1.1% hits; AID 1861, 2009; in the data active means inhibition above about 16%, passing the limit was not always enough;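 further: cells stimulated with the agonist NPW; 0% = agonist with vehicle and 100% = vehicle without agonist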
# TAAR1 antagonist: human TAAR1 antagonists, primary screen, Fluo-8 calcium fluorescence, CHO RD-HGA16 cells; antagonist; inhibition, % at 3 µM; 360,000 compounds, 1.5% hits; AID 624466, 2012;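 active means inhibition above a per-plate cutoff, the mean inhibition of test compounds on that plate plus 3 SD, cut at about 49% in these data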;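 further: 0% = DMSO plus EC80 beta-PEA response and 100% = DMSO alone without agonist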
#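 Material: RD-HGA16 CHO cells with stable hTAAR1 and Gα16; Dosing: single nominal final test compound concentration of 3 µM; Schedule: seeding 17-24 h prior, 75-min 37 °C, 30-min RT dye loading; Detection: kinetic Fluo-8 calcium fluorescence measurement; Measure: % inhibition from peak post-agonist over basal fluorescence ratio; Benchmarks: vehicle and agonist controls.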
# Numbers without * were called inactive; · = no result given. Compounds with a hit are over-represented: about 4.5% of the library has one in this group of screens.
SMILES,CHO parental Ca,TAAR1 ag,OX1R antag-1,OX1R antag-2,GPR7 antagonist,TAAR1 antagonist
Clc1ccccc1CSc1nnc(-c2ccccn2)n1Cc1ccco1,-24,12,57*,24,1,18
COc1ccc(N=CC2=C(Nc3ccc(OC)cc3)c3c(C)nn(-c4ccccn4)c3CC2)cc1,31*,·,20,20,-2,·
COCCn1c(SCC#N)nnc1-c1ccc([N+](=O)[O-])cc1,-6,8,72*,-15,2,22
Cc1nc(C(=O)N/N=C/c2[nH]ncc2Br)cs1,1,18,14,-2,-8,9
O=C(NCCc1ccccc1Cl)C1CCC(=O)N(CC2CCCCC2)C1 (centres undefined),-19,3,15,-11,13,1
Nc1ccc(-c2nc3ccc([N+](=O)[O-])cc3[nH]2)cc1,-3,1,12,14,20*,3
CCc1nc2c(OCc3ccccc3)cccn2c1N(Cc1ccccc1)C(C)=O,·,-3,·,·,·,-19
NS(=O)(=O)c1ccc(CCNC(=O)COC(=O)c2ccc([N+](=O)[O-])o2)cc1,-9,2,44*,-9,·,2
CN(c1ccccc1)S(=O)(=O)c1cccc(NC(=O)c2ccc(Cl)c([N+](=O)[O-])c2)c1,64*,18,44*,62*,·,36
CCN1/C(=C/C=C/C=C/C=C/c2sc3ccccc3[n+]2CC)Sc2ccccc21,1,-1,0,0,2,-9
CC(C)CC1C(=O)N(Cc2cn(CCC3OCCO3)nn2)CCS(=O)(=O)N1Cc1ccc(-c2cccc(N(C)C)c2)cc1 (centres undefined),·,19,·,·,·,52*
COc1ccc(-c2coc3c(C(=O)Nc4cccnc4)cccc23)c(C)c1,·,2,·,·,·,38
O=C1N[C@@H](Cc2cn(S(=O)(=O)c3c(F)c(F)c(F)c(F)c3F)c3ccccc23)C(=O)N[C@H]1Cc1ccccc1,-16,·,0,-24,·,·
O=C1c2ccccc2C(O)(Cc2ccccc2)N1c1ccc2c(c1)OCO2 (centres undefined),-15,5,17,7,0,-25
CC1(C)CC2(CC(c3ccccc3)Oc3cc(O)ccc32)NC(=S)N1 (centres undefined),-13,5,4,-12,-4,8
O=C(Nc1ccc(-c2nc3ccccc3s2)c(O)c1)C1=COCCO1,1,1,16,-2,-6,-5
C=CCN=C1NC(c2ccc(C(F)(F)F)cc2)C(C(=O)OC)=C(C)N1C (centres undefined),·,2,·,·,·,-2
O=c1oc2ccccc2cc1-c1cn2cccnc2n1,-4,6,66*,-11,7,-19
CCOC(=O)N1CCC2(CC1)CC(=O)c1cc(O)ccc1O2,-9,3,19,-1,18*,-11
O=C(NCCc1ccccn1)c1c(-c2ccsc2)sc2ccccc12,-32,5,48*,-22,·,-11
COc1ccc2c(c1)cc1c(=O)n(CC(=O)NCCCN3CCOCC3)nc(C)n12,-11,16,23,-13,-9,-23
CN(C)CCCN=Cc1c(O)n(Cc2ccc3c(c2)OCO3)c(=O)c2ccccc12,-3,·,13,-12,-1,·
COCCN(C(=O)CSc1nnc(-c2ccccc2F)o1)c1c(N)n(Cc2ccccc2)c(=O)[nH]c1=O,·,4,·,·,·,2
CCOC(=O)c1c(C)[nH]c(C(=O)COC(=O)C(C)N2C(=O)C3CCCCC3C2=O)c1C (centres undefined),-14,22,15,-4,-10,51*
COc1ccc(OCC(=O)N2CCN(S(=O)(=O)c3ccc4c(c3)OCCO4)CC2)cc1,·,3,·,·,·,-11
SMILES,CHO parental Ca,TAAR1 ag,OX1R antag-1,OX1R antag-2,GPR7 antagonist,TAAR1 antagonist
CCOC(=O)Cc1csc(NC(=O)CCS(=O)(=O)Cc2ccccc2)n1,-7,5,4,-7,-16,1
O=[N+]([O-])c1ccc(S(=O)(=O)CC(CN2CCOCC2)N2CCOCC2)cc1 (centres undefined),-12,4,49*,0,1,14
CC(NC(=O)C1CCN(Cc2ccc(Oc3ccccc3)cc2)CC1)c1cccc2ccccc12 (centres undefined),·,25,·,·,·,49*
CCN=C1NC(c2ccc(F)cc2)C(C(=O)OC)=C(C)N1Cc1ccc(C(F)(F)F)cc1 (centres undefined),·,28,·,·,·,45
Cc1[nH][nH]c(=O)c1N=Nc1ccc(S(N)(=O)=O)cc1,-8,0,41*,0,·,-35
CC(=O)Nc1ccc(NC(=O)c2ccc(-c3ccnn3C)c3ccoc23)cc1,·,9,·,·,·,2
COc1cc(/C=C(\C#N)c2nc3ccccc3[nH]2)c([N+](=O)[O-])cc1OCc1ccccc1,-7,9,50,-4,-8,54*
COC(C[C@H](O)[C@H](C)[C@@H](O)COCc1ccccc1)OC,·,2,·,·,·,4
CC(=O)N1CCN(c2ccccc2NC(=O)COc2cc(C)ccc2C(C)C)CC1,-13,20,37,-8,21*,47
Cc1ccc(NC2CCCN(C(=O)c3cccs3)C2)cc1C (centres undefined),-16,7,34,-19,-4,-23
CC(C)OC(=O)c1ccc(NC(=S)NC(=O)c2cncc(Br)c2)cc1,-18,-1,-8,-16,3,-6
O=C(C[n+]1ccc(/C=N/O)cc1)N(Cc1ccccc1)Cc1ccccc1,-3,3,53*,0,-7,-16
CC(=O)Nc1cccc(NC(=O)CSc2ncc(-c3ccccc3)[nH]2)c1,8,4,53*,10,-9,-7
O=C(N/N=C/c1ccc(O)cc1)Nc1cccc2nsnc12,3,38*,34,13,-22,67*
COc1ccc(OC)c(NC(=O)c2nc(S(=O)(=O)Cc3ccccc3)ncc2Cl)c1,37,1,21,25,1,52*
CC/C(=N\Nc1ccc([N+](=O)[O-])cc1)c1ccccc1,-5,·,53*,-37,-15,·
Cc1ccccc1Nc1nc(N)nc(CSc2nnc3sc4ccccc4n23)n1,2,12,2,-18,-12,2
